Source: ChEMBL document CHEMBL3621153, “Structure-Based Design of GNE-495, a Potent and Selective MAP4K4 Inhibitor with Efficacy in Retinal Angiogenesis” (ACS Med Chem Lett, 2015)
One block for each compound: values may come before it. Calls of active or inactive are those of the source. No cut-off for these calls is given here.

Columns and labels:
[1] = Clearance in rat liver microsomes assessed as compound remaining incubated for 1 hr by LC-MS/MS method; type: ADME
How it was run: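 Compounds incubated with rat liver microsomes for 1 h; percent parent remaining quantified by LC–MS/MS.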

[2] = Efflux ratio in MDCK cells at 10 uM incubated over 60 mins; type: ADME, cell-based, Canis lupus familiaris; settings: dog
How it was run: (§1)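 MDCK cells exposed to test compound at 10 μM over 60 min. Apparent permeability (Papp) measured. Efflux ratio derived from apical–basolateral versus basolateral–apical flux rates.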

[3] = Apparent permeability in MDCK cells at 10 uM incubated over 60 mins; type: ADME, cell-based, Canis lupus familiaris; settings: dog; how it was run: as §1
[4] = Clearance in mouse liver microsomes assessed as compound remaining incubated for 1 hr by LC-MS/MS method; type: ADME
[5] = system: HUVEC; assay: Anti-angiogenesis activity in HUVEC assessed as inhibition of cell migration; type: functional, cell-based; settings: Homo sapiens
[6] = Clearance in human liver microsomes assessed as compound remaining incubated for 1 hr by LC-MS/MS method; type: ADME
[7] = molecular target: T1, Mitogen-activated protein kinase kinase kinase kinase 4 (Homo sapiens, UniProt O95819); assay: Inhibition of MAP4K4 (unknown origin) by Z'LYTE assay
[8] = molecular target: T1, Mitogen-activated protein kinase kinase kinase kinase 4; assay: Inhibition of MAP4K4 (unknown origin) by LC3K method
How it was run: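 Kinase activity read on a Caliper LabChip 3000 platform, with IC50 values derived from that read-out.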

[9] = Oral bioavailability in rat at 5 mg/kg; type: ADME, organism-based; settings: in vivo
How it was run: (§2)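 Oral dose of 5 mg/kg given as a suspension in 0.5% (w/v) methylcellulose/0.2% (w/v) Tween 80 in sterile water, in mouse, rat or dog. Three animals per group; means reported. Bioavailability derived against a 1 mg/kg IV bolus.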

[10] = Cmax in dog at 1 mg/kg, iv; type: ADME, organism-based, Canis lupus familiaris; set-up: dose 1 mg/kg, route intravenous; settings: in vivo
How it was run: (§3)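 Single IV bolus of 1 mg/kg given as a solution in 10% EtOH, 30% PEG400, 60% 50 mM citrate, pH 3.0, in mouse, rat or dog. Three animals per group; mean values reported.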

[11] = Cmax in mouse at 5 mg/kg, po; type: ADME, organism-based; set-up: dose 5 mg/kg, route oral; settings: in vivo; how it was run: as §2
[12] = Half life in dog at 1 mg/kg, iv; type: ADME, organism-based, Canis lupus familiaris; settings: in vivo; how it was run: as §3
[13] = Cmax in dog at 5 mg/kg, po; type: ADME, organism-based, Canis lupus familiaris; set-up: dose 5 mg/kg, route oral; settings: in vivo; how it was run: as §2
[14] = Cmax in rat at 1 mg/kg, iv; type: ADME, organism-based; set-up: dose 1 mg/kg, route intravenous; settings: in vivo; how it was run: as §3
[15] = Clearance in mouse at 1 mg/kg, iv; type: ADME, organism-based; settings: in vivo; how it was run: as §3
[16] = AUC (infinity) in mouse at 5 mg/kg, po; type: ADME, organism-based; set-up: dose 5 mg/kg, time infinity, route oral; settings: in vivo
[17] = Oral bioavailability in mouse at 5 mg/kg; type: ADME, organism-based; settings: in vivo; how it was run: as §2
[18] = AUC (infinity) in rat at 5 mg/kg, po; type: ADME, organism-based; set-up: dose 5 mg/kg, time infinity, route oral; settings: in vivo
[19] = system: Rattus norvegicus; assay: Volume of distribution in rat at 5 mg/kg, po; type: ADME, organism-based; settings: in vivo
[20] = system: Mus musculus; assay: Anti-angiogenesis activity in neonatal mouse pups assessed as induction of abnormal retinal vascular morphology at 100 mg/kg, ip dosed daily form P1 to P6 days by isolectin -B4 staining
[21] = system: Mus musculus; assay: Drug level in neonatal mouse pups assessed as time duration for sustained drug exposure at 25 and 50 mg/kg, ip; type: ADME, organism-based; settings: in vivo
How it was run: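 Neonatal mouse pups given 25 or 50 mg/kg intraperitoneally. Plasma exposure followed over 24 h post-dose.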

[22] = system: Mus musculus; assay: Anti-angiogenesis activity in neonatal mouse pups assessed as delay in retinal vascular outgrowth dosed intraperitoneally daily form P1 to P5 days by isolectin -B4 staining; type: functional, organism-based
How it was run: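 Newborn mice dosed IP daily with vehicle or 100 mg/kg from P1 to P5. Retinas flat-mounted at P6 and stained with isolectin-B4. Avascular area normalized to total retina, one value per retina. Mann–Whitney unpaired test.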

[23] = system: Canis familiaris; assay: Oral bioavailability in dog at 5 mg/kg; type: ADME, organism-based, Canis lupus familiaris; settings: in vivo; how it was run: as §2
[24] = Cmax in mouse at 1 mg/kg, iv; type: ADME, organism-based; set-up: dose 1 mg/kg, route intravenous; settings: in vivo; how it was run: as §3
[25] = Tmax in rat at 5 mg/kg, po; type: ADME, organism-based; settings: in vivo; how it was run: as §2
[26] = system: Mus musculus; assay: Volume of distribution in mouse at 5 mg/kg, po; type: ADME, organism-based; settings: in vivo
[27] = Clearance in rat at 1 mg/kg, iv; type: ADME, organism-based; settings: in vivo; how it was run: as §3
[28] = Cmax in rat at 5 mg/kg, po; type: ADME, organism-based; set-up: dose 5 mg/kg, route oral; settings: in vivo; how it was run: as §2
[29] = system: Canis familiaris; assay: AUC (infinity) in dog at 5 mg/kg, po; type: ADME, organism-based, Canis lupus familiaris; set-up: dose 5 mg/kg, time infinity, route oral; settings: in vivo
[30] = Half life in rat at 1 mg/kg, iv; type: ADME, organism-based; settings: in vivo; how it was run: as §3
[31] = system: Brain; assay: Free drug concentration in mouse brain; type: ADME, tissue-based; settings: in vivo
How it was run: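 Unbound drug concentration in brain measured in mice at the 1 h time point of the cross-species PK study.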

[32] = Tmax in dog at 5 mg/kg, po; type: ADME, organism-based, Canis lupus familiaris; settings: in vivo; how it was run: as §2
[33] = Half life in mouse at 1 mg/kg, iv; type: ADME, organism-based; settings: in vivo; how it was run: as §3
[34] = Tmax in mouse at 5 mg/kg, po; type: ADME, organism-based; settings: in vivo; how it was run: as §2
[35] = system: Canis familiaris; assay: Volume of distribution in dog at 5 mg/kg, po; type: ADME, organism-based, Canis lupus familiaris; settings: in vivo
[36] = Protein binding in mouse plasma; type: ADME, cell-free; settings: read-out: PPB (converted)
[37] = Protein binding in rat plasma; type: ADME, cell-free; settings: read-out: PPB (converted)
[38] = Ratio of drug level in brain to plasma in rat administered as cassette dosing; type: ADME, organism-based; settings: read-out: BPR
How it was run: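 Brain-to-plasma ratio determined in rats after IV cassette dosing.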

T1 sequence (O95819 whole entry): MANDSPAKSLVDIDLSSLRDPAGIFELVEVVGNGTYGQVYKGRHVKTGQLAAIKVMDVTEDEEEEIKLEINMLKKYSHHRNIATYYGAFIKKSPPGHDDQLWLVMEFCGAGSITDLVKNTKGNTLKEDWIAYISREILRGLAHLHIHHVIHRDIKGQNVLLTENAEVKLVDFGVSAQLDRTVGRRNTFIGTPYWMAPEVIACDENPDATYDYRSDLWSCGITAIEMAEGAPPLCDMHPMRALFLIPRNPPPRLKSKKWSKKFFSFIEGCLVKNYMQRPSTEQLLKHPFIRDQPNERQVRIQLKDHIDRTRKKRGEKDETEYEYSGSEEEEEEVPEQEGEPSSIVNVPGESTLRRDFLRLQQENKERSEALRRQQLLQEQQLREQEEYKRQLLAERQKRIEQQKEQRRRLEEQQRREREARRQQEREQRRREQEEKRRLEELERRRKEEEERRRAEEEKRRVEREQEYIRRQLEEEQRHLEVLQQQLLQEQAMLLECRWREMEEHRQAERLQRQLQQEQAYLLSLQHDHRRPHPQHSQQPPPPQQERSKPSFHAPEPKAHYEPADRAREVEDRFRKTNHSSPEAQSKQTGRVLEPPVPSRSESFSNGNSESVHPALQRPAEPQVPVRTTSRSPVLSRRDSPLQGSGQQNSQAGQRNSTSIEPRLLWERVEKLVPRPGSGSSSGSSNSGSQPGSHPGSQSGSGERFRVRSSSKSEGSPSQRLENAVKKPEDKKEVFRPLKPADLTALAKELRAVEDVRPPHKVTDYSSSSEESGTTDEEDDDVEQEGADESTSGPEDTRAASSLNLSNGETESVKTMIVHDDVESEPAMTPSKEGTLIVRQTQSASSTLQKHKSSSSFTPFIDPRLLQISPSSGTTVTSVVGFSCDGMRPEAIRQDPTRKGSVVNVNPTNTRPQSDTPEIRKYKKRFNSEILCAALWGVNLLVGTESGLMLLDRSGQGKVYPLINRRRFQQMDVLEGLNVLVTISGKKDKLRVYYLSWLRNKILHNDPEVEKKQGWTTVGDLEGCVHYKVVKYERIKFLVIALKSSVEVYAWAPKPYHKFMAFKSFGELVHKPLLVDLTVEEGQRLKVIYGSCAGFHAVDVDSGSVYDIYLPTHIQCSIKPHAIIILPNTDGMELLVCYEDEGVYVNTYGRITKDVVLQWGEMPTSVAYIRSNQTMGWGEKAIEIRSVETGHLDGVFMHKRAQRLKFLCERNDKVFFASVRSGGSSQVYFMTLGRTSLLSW

efflux ratio at 1 h, 10 µM [2]: 0.83 | Papp at 1 h, 10 µM [3]: 10.1 ×10⁻⁶ cm/s | CLhep predicted [4]: 61 mL/min/kg | CLhep predicted [6]: 6 mL/min/kg | IC50 [7]: 3.7 nM
Structure (SMILES): Nc1ncc(C(=O)N[C@H]2C[C@@H](O)C2)c2ccc(-c3cccc(F)c3)nc12
IC50 [5]: 215 nM

bioavailability [9]: 40% | efflux ratio at 1 h, 10 µM [2]: 2.3 | Cmax [10]: 3900 nM | Cmax [11]: 1400 nM | half-life [12]: 1.8 h | Cmax [13]: 1200 nM | Cmax [14]: 4000 nM | clearance [15]: 19 mL/min/kg | AUC(0-inf) [16]: 5.3 µM·h | bioavailability [17]: 47% | AUC(0-inf) [18]: 12 µM·h | Papp at 1 h, 10 µM [3]: 7.3 ×10⁻⁶ cm/s | Vd [19]: 1.2 L/kg | Time [21]: > 24 h | CLhep predicted [4]: 13 mL/min/kg | F [23]: 37% | Cmax [24]: 2700 nM | Tmax [25]: 4 h | Vd [26]: 1.6 L/kg | clearance [27]: 7.5 mL/min/kg | Cmax [28]: 1500 nM | AUC [29]: 21 µM·h | CLhep predicted [6]: 7 mL/min/kg | half-life [30]: 3.4 h | Drug uptake(free) [31]: 0.008 µM | Tmax [32]: 1.7 h | half-life [33]: 1.5 h | Tmax [34]: 1 h | Vd [35]: 1.1 L/kg | fraction unbound [36]: 0.056 | fraction unbound [37]: 0.022 | IC50 [7]: 3.7 nM
Structure (SMILES): Nc1ncc(C(=O)NC2CN(C(=O)C3CC3)C2)c2ccc(-c3cccc(F)c3)nc12
Activity [20]: Active | Activity [22]: Active | IC50 [5]: 57 nM

efflux ratio at 1 h, 10 µM [2]: 0.74 | Papp at 1 h, 10 µM [3]: 3.4 ×10⁻⁶ cm/s | CLhep predicted [4]: 78 mL/min/kg | CLhep predicted [6]: 16 mL/min/kg | IC50 [7]: 1.4 nM
Structure (SMILES): Nc1ncc(C(=O)NC2CC2)c2ccc(-c3cccc(F)c3)nc12
IC50 [5]: 99 nM

CLhep predicted [4]: 28 mL/min/kg | CLhep predicted [6]: 5 mL/min/kg | IC50 [7]: 3.5 nM
Structure (SMILES): CCC(=O)N1CC(NC(=O)c2cnc(N)c3nc(-c4cccc(F)c4)ccc23)C1
IC50 [5]: 79 nM

efflux ratio at 1 h, 10 µM [2]: 1.1 | Papp at 1 h, 10 µM [3]: 2.4 ×10⁻⁶ cm/s | CLhep predicted [4]: 32 mL/min/kg | CLhep predicted [6]: 9 mL/min/kg
Structure (SMILES): CNC(=O)N1CC(NC(=O)c2cnc(N)c3nc(-c4cccc(F)c4)ccc23)C1
IC50 [5]: 196 nM

Second part, the compound before the results:

Structure (SMILES): Nc1ncc(C(=O)NC2CNC2)c2ccc(-c3cccc(F)c3)cc12
CLhep predicted [1]: 10.7 mL/min/kg

Structure (SMILES): NC(=O)c1cnc(N)c2cc(-c3cccc(F)c3)ccc12
CLhep predicted [1]: 40 mL/min/kg | IC50 [7]: 18 nM

Structure (SMILES): CC(=O)N1CC(NC(=O)c2cnc(N)c3cc(-c4cccc(F)c4)ccc23)C1
CLhep predicted [1]: 9 mL/min/kg | IC50 [7]: 32 nM

Structure (SMILES): CNC(=O)N1CC(NC(=O)c2cnc(N)c3cc(-c4cccc(F)c4)ccc23)C1
CLhep predicted [1]: 12.7 mL/min/kg

Structure (SMILES): Nc1ncc(C(=O)NC2CC2)c2ccc(-c3cccc(F)c3)cc12
CLhep predicted [1]: 28 mL/min/kg | IC50 [8]: 16 nM

Structure (SMILES): Nc1ncc(C(=O)NC2CC(O)C2)c2ccc(-c3cccc(F)c3)cc12 (mixture of isomers)
Kp [38]: 0.02 | CLhep predicted [1]: 14.9 mL/min/kg | IC50 [7]: 41 nM

Structure (SMILES): N#CCNC(=O)c1cnc(N)c2cc(-c3cccc(F)c3)ccc12
Kp [38]: 0.12 | CLhep predicted [1]: 23 mL/min/kg | IC50 [7]: 46 nM

Structure (SMILES): Nc1ncnc2ccc(-c3cccc(F)c3)cc12
CLhep predicted [1]: 47.5 mL/min/kg
